Source: PubChem BioAssay
Activity calls are given as the source filed them.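 The calls were made as follows, unless noted: active = NADPH fluorescence slope more negative than the mean of all samples by about 3 SD, 99.7% confidence; inactive = the rest.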

Legend:
[1] = inhibitors of TNFa-induced NFkB p65 translocation, primary screen, imaging, HUVEC, MLSMR starter and 10KST1 sets (AID 438;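 active = inhibition above 20% together with a positive visual image hit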;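 also: compound added about 3h40 before a 20 min TNFalpha stimulation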;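 as to inhibition: signal is the nuclear over cytoplasmic p65 intensity ratio per well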); settings: HUVEC TNFa-induced p65 nuclear translocation; cell count: measured here: nuclei count (cytotoxicity indicator), at 2.08 µM; inhibition: at 2 µM, stronger effect = higher value, 0% TNFa-plus-vehicle, 100% no-TNFa wells
[2] = inhibitors of mutant huntingtin aggregation, primary screen, imaging, exon1htt(103Q)mCFP cells, high-content imaging (AID 483;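 active = visual image review flags a hit and inhibition of aggregation exceeds 20%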;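 also: compound exposure lasted 3 days before fixation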;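 as to nuclei count: percent of the per-plate median nuclei count of sample wells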); settings: exon1htt(103Q)mCFP cell line, aggregate imaging, at 2 µM; inhibition of aggregation: stronger effect = higher value; nuclei count: measured here: cell count, toxicity
[3] = inhibitors of E-selectin induction by TNFa, primary screen, imaging, HUVEC, immunofluorescence, MLSMR starter and 10KST1 sets (AID 487;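 active = visually confirmed hit in the image check and inhibition above 20%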;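 as to inhibition: signal is fraction of cell area covered by stained E-selectin grains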;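 as to nuclei count: 100% = median nuclei count of all wells on the same plate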); settings: HUVEC TNFalpha-induced E-selectin immunofluorescence imaging, at 2 µM; inhibition: stronger effect = higher value; nuclei count: measured here: cell number, toxicity
[4] = target: Voltage-gated potassium channel subunit beta-2 (Rattus norvegicus) (UniProt P62483); test: KvBeta enzyme negative modulators, primary screen, biochemical, NADPH fluorescence (AID 622;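 active = fluorescence slope higher than the sample average by over 3 SD, cut at about -0.22 in these data, passing the limit was not always enough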;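 also: slope of raw intensity against log time taken from 70 to 1610 s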); settings: recombinant KvBeta, 4-cyanobenzaldehyde reduction, at 10 µM, stronger effect = higher value
Chain of Voltage-gated potassium channel subunit beta-2 (Rattus norvegicus) (P62483 whole entry, looked up): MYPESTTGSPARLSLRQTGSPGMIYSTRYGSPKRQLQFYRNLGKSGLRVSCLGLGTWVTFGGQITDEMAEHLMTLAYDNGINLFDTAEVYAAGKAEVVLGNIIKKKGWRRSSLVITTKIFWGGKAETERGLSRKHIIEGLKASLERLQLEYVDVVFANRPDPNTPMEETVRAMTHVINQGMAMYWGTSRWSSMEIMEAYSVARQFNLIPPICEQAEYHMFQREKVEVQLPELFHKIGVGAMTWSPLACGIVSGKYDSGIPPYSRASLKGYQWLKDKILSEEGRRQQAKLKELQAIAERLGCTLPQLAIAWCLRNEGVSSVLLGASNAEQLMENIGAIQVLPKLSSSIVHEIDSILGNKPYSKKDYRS

[5] = target: Voltage-gated potassium channel subunit beta-2 (Rattus norvegicus) (UniProt P62483); test: KvBeta positive modulators, primary screen, biochemical, NADPH fluorescence (AID 623); settings: Recombinant KvBeta, NADPH fluorescence decrease slope, 10 min; at 10 µM; stronger effect = lower value;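 also: fluorescence intensity change per second fitted from 20 to 320 s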
[6] = target: Muscarinic acetylcholine receptor M4 (Homo sapiens) (UniProt P08173); test: compounds altering M4/GIRK thallium flux, either direction, primary screen, M4 allosteric agonist project, cell-based, HEK293 M4/GIRK, BTC-AM (AID 625;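 active = fluorescence slope after compound addition differing from the mean of all tested samples at 99.7% confidence, mostly higher but some lower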;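 also: thallium influx through GIRK channels coupled to M4 in HEK293 cells with BTC-AM dye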); settings: at 10 µM, actives lie on both sides
Chain of Muscarinic acetylcholine receptor M4 (Homo sapiens) (P08173 whole entry, looked up): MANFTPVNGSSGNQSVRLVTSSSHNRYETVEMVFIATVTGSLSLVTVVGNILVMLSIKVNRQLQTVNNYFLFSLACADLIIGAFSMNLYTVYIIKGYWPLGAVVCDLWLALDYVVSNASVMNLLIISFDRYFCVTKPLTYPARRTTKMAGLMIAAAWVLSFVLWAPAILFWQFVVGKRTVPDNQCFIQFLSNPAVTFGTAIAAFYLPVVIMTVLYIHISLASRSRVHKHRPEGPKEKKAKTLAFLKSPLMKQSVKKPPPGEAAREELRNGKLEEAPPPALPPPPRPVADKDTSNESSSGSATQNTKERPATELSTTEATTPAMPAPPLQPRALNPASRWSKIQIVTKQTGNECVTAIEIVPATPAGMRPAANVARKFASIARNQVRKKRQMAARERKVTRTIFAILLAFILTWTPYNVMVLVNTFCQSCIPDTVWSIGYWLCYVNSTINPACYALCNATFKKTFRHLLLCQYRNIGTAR
How it was run: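 Material: M4/GIRK1/GIRK2 stable HEK293 cell line. Medium: pH 7.3 thallium assay buffer. Dosing: single compound concentration, 10 µM final. Schedule: 1 h dye loading, 2 min kinetic read. Measured by: kinetic fluorescence with BTC-AM dye. Read-out: post-addition slope, 15–24 s, of baseline-normalized fluorescence. Benchmarks: carbachol and DMSO controls.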

[7] = inhibitors of Sendai virus-induced IRF3 signaling, primary screen, TLR/RLR signaling modifier project, cell-based, Sendai virus stimulus, luciferase, 10K MLSCN set (AID 602276;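 active = inhibition at or above 50% at 10 µM; inactive = inhibition below 50%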;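 also: firefly luciferase from ISG56 promoter only with Renilla not read in this screen; 0% = Sendai virus plus DMSO and 100% = medium plus DMSO without virus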); settings: HEK293 RL24 IRF3 luciferase reporter, at 10 µM, stronger effect = higher value
[8] = inhibitors of poly I:C-induced TLR3 signaling, primary screen, cell-based, poly I:C stimulus, luciferase, 10K MLSCN set (AID 602277;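 active = inhibition of the reporter signal at or above 50%; inactive = inhibition below 50%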); settings: HEK293-TLR3 RL24 IRF3 luciferase reporter, at 10 µM, stronger effect = higher value

Compound | cell count [1] | inhibition [1] | inhibition of aggregation [2] | nuclei count [2] [%] | inhibition [3] | nuclei count [3] [%] | fluorescence slope [4] | NADPH fluorescence slope [5] | fluorescence slope [6] | inhibition [7] | inhibition [8]
O=C1C=C(NCc2ccco2)C2(CCCCC2)O1 | 495 | 7.6% (inactive) | 0.6% (inactive) | 97.5 | -229% (inactive) | 125 | -0.569 (inactive) | -5.7e-05 (inactive) | 0.00577 (inactive) | 17.4% (inactive) | 20.2% (inactive)
CC(NC(=O)c1ccccc1NC(=O)c1ccco1)C(=O)O (stereo not drawn) | 438 | 0.9% (inactive) | -9.6% (inactive) | 100 | -67.5% (inactive) | 121 | -0.551 (inactive) | -5.5e-05 (inactive) | 0.006 (inactive) | 23.6% (inactive) | 20% (inactive)
Cc1cc(C(=O)Nc2cc(C)n(Cc3ccc(Cl)cc3)n2)no1 | 240 | 9.5% (inactive) | -10.6% (inactive) | 98.8 | -39.5% (inactive) | 88.4 | -0.483 (inactive) | -1.4e-05 (inactive) | 0.0053 (inactive) | -11.3% (inactive) | -27.1% (inactive)
CCOC(=O)c1cnn(-c2ncnc3c2cnn3Cc2ccccc2)c1N | 410 | -4.6% (inactive) | 8.7% (inactive) | 100 | -19.2% (inactive) | 118 | -0.51 (inactive) | 1.3e-05 (inactive) | 0.0057 (inactive) | 17.2% (inactive) | 17.4% (inactive)
Cc1ccc2[nH]c(=O)c(CN(CCCO)S(=O)(=O)c3c(C)ccc4nsnc34)cc2c1 | 334 | -2.5% (inactive) | -11.4% (inactive) | 103 | -54.5% (inactive) | 120 | -0.459 (inactive) | -3e-05 (inactive) | 0.00552 (inactive) | 11.1% (inactive) | 29.7% (inactive)
Cc1ccccc1CS(=O)(=O)CCC(=O)N1CCN(c2ccc(N3CCOCC3)nn2)CC1 | 318 | -0.9% (inactive) | -19.9% (inactive) | 81 | -146% (inactive) | 87.2 | -0.424 (inactive) | -8.7e-08 (inactive) | 0.00541 (inactive) | 3.04% (inactive) | 12.2% (inactive)
O=C(Cc1cccs1)Nc1ccccc1C(=O)O | 365 | 2.6% (inactive) | 13.3% (inactive) | 99.5 | -7.6% (inactive) | 113 | -0.524 (inactive) | -3.3e-05 (inactive) | 0.00502 (inactive) | -8.52% (inactive) | -27.9% (inactive)
CCC1Oc2ccccc2N(CC(=O)Nc2ccc(OC)cc2OC)C1=O (stereo not drawn) | 726 | 44.3% (active) | -17.4% (inactive) | 117 | -57% (inactive) | 127 | -0.533 (inactive) | -0.000132 (inactive) | 0.00464 (inactive) | -2.59% (inactive) | 4.28% (inactive)
CCCN(CCC)S(=O)(=O)c1ccc(C(=O)Nc2nnc(-c3cccc(OC)c3)o2)cc1 | 345 | 1.4% (inactive) | 13.6% (inactive) | 92.5 | 38.1% (inactive) | 107 | -0.5 (inactive) | -0.000148 (inactive) | 0.0064 (inactive) | 27.3% (inactive) | 23.2% (inactive)
CCOc1ccc(C(=O)N(CN2CCCC2=O)c2ccc(C)cc2)cc1 | 385 | -1.4% (inactive) | -14.5% (inactive) | 118 | 14.5% (inactive) | 84 | -0.53 (inactive) | -5.9e-05 (inactive) | 0.0056 (inactive) | -0.0171% (inactive) | -43.9% (inactive)
Cc1cccc(-n2c(N)c(C(=O)N3CCN(C)CC3)sc2=S)c1 | 786 | 0.5% (inactive) | -24.6% (inactive) | 96.9 | -25.5% (inactive) | 114 | -0.56 (inactive) | -2.7e-06 (inactive) | 0.00592 (inactive) | -4.11% (inactive) | 6.8% (inactive)
Cc1nc2ccc(NC(=O)N3CCOCC3)cc2s1 | 416 | 0.5% (inactive) | -0.3% (inactive) | 96.2 | -51% (inactive) | 109 | -0.497 (inactive) | 8.6e-06 (inactive) | 0.00618 (inactive) | 10.7% (inactive) | 8.12% (inactive)
Cc1ccc2[nH]c(=O)c(CN(CCc3ccccc3)Cc3nnnn3CC3CCCO3)cc2c1 (stereo not drawn) | 676 | -10.2% (inactive) | 0.9% (inactive) | 105 | 75.6% (active) | 112 | -0.498 (inactive) | -7e-06 (inactive) | 0.00636 (inactive) | -7.83% (inactive) | -6.03% (inactive)
COc1cccc(-c2cc(C(F)(F)F)n3nc(N)nc3n2)c1 | 814 | -0.8% (inactive) | 18.9% (inactive) | 90.5 | 31.9% (inactive) | 98.9 | -0.449 (inactive) | -5e-05 (inactive) | 0.00414 (inactive) | 6.21% (inactive) | -0.814% (inactive)
Cc1nn(-c2ccccc2)c(C)c1C(=O)OCC(=O)c1c(N)n(CC(C)C)c(=O)n(C)c1=O | 486 | 4.2% (inactive) | -2.5% (inactive) | 78.8 | -65.4% (inactive) | 127 | -0.504 (inactive) | 0.000168 (inactive) | 0.00552 (inactive) | 4.86% (inactive) | -99.7% (inactive)
COc1ccc(CN(C)CC(=O)c2c(N)n(Cc3ccccc3)c(=O)n(C)c2=O)c(OC)c1 | 459 | -21.4% (inactive) | -15.1% (inactive) | 103 | 2.2% (inactive) | 98.3 | -0.579 (inactive) | -1.3e-05 (inactive) | 0.00645 (inactive) | 17.1% (inactive) | 24.3% (inactive)
CCSc1nc(C)nc2c1oc1ccccc12 | 407 | 1.9% (inactive) | 2.4% (inactive) | 96.3 | -45.2% (inactive) | 106 | -0.423 (inactive) | -7.5e-05 (inactive) | 0.00861 (inactive) | -4.86% (inactive) | -3.79% (inactive)
Cc1ccc(C)c(N2CCN(C(=O)C3CCN(S(=O)(=O)c4c(C)noc4C)CC3)CC2)c1 | 448 | -10.8% (inactive) | 30.5% (inactive) | 77 | -17.6% (inactive) | 99.8 | -0.474 (inactive) | -8.1e-06 (inactive) | 0.00554 (inactive) | 11.3% (inactive) | -1.19% (inactive)
COc1ccc(CCn2c(N)c(C#N)c3nc4ccccc4nc32)cc1OC | 397 | -2.3% (inactive) | -8% (inactive) | 105 | 21.9% (inactive) | 150 | -0.52 (inactive) | -5.8e-05 (inactive) | 0.00433 (inactive) | 17.3% (inactive) | 13.6% (inactive)
Cn1c(Cc2cccs2)nnc1SCC(=O)N1CCc2ccccc21 | 369 | -1.8% (inactive) | 14.1% (inactive) | 93.4 | -67.8% (inactive) | 93.3 | -0.479 (inactive) | -6.1e-05 (inactive) | 0.00472 (inactive) | 8.51% (inactive) | 16.5% (inactive)
CCCS(=O)(=O)N1CCN(C(=O)CCC2CCCC2)CC1 | 222 | 8.5% (inactive) | 15.8% (inactive) | 77.9 | -18.1% (inactive) | 148 | -0.435 (inactive) | -3.3e-05 (inactive) | 0.00496 (inactive) | 10.9% (inactive) | 17.4% (inactive)
Cc1occc1C(=O)Nc1ccccc1NC(=O)c1ccoc1C | 425 | -11.5% (inactive) | 29.8% (inactive) | 87.4 | 40.5% (inactive) | 90.2 | -0.543 (inactive) | -3.1e-05 (inactive) | 0.00485 (inactive) | 12.7% (inactive) | 24.7% (inactive)
Cc1ccc(S(=O)(=O)NCCNC(=O)c2ccccc2)cc1 | 212 | -4.9% (inactive) | 10.3% (inactive) | 97.8 | -38.2% (inactive) | 93.6 | -0.282 (inactive) | -4.2e-05 (inactive) | 0.00552 (inactive) | 13.4% (inactive) | 10.4% (inactive)
COc1ccccc1-c1nnc2sc(-c3ccc(N(C)C)cc3)nn12 | 695 | -11.2% (inactive) | -34.9% (inactive) | 1.9 | -217% (inactive) | 107 | -0.517 (inactive) | 1.2e-05 (inactive) | 0.00532 (inactive) | 37.1% (inactive) | 87.1% (active)
O=C(O)CSc1ccc2ccccc2n1 | 418 | 3.6% (inactive) | 1.4% (inactive) | 106 | 15.7% (inactive) | 102 | -0.525 (inactive) | -3.7e-05 (inactive) | 0.00444 (inactive) | 19% (inactive) | 23.8% (inactive)
COc1ccc2cnn(-c3ccccc3)c(=O)c2c1OC | 342 | -1.2% (inactive) | -8.5% (inactive) | 107 | 35.5% (inactive) | 109 | -0.549 (inactive) | -7.6e-05 (inactive) | 0.00377 (inactive) | -4.11% (inactive) | -25.4% (inactive)
Cc1cccc(-n2nnc(C(=O)NCc3ccccc3)c2N)c1 | 477 | 2.1% (inactive) | -17.4% (inactive) | 116 | -2.7% (inactive) | 106 | -0.461 (inactive) | -0.000212 (inactive) | 0.0054 (inactive) | 9.81% (inactive) | 9.19% (inactive)
COc1ccc(CN(C(=O)c2ccccc2OC)C2CCS(=O)(=O)C2)cc1 (stereo not drawn) | 452 | 2.2% (inactive) | 23% (inactive) | 75 | 13.1% (inactive) | 109 | -0.58 (inactive) | -7.5e-05 (inactive) | 0.00303 (inactive) | 14.2% (inactive) | 23.7% (inactive)
